Data taken from ChEMBL document CHEMBL4616671, “Identification of N-Phenyl-7H-pyrrolo[2,3-d]pyrimidin-4-amine Derivatives as Novel, Potent, and Selective NF-κB Inducing Kinase (NIK) Inhibitors for the Treatment of Psoriasis” (J Med Chem, 2020).
Active and inactive are the calls of the source. No cut-off for these calls is given here.

Columns and labels:
[1] = biological target: Mitogen-activated protein kinase kinase kinase 14 (Mus musculus) (UniProt Q9WUL6); assay: Inhibition of NIK in mouse J774 cells assessed as reduction in LPS-induced IL6 mRNA level by SYBR green dye-based quantitative PCR analysis; format: cell-based
Outline: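 LPS-stimulated J774 macrophages; mRNA quantified by qPCR using 4 µL cDNA plus 16 µL master mix per reaction. Mean ± SD of three biological replicates; significance by two-tailed Student's t-test against the model group.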

Activated CDC42 kinase 1 = Activated CDC42 kinase 1 (Homo sapiens, UniProt Q07912); assay: Inhibition of human ACK1 using [EAIYAAPFAKKK] as substrate in presence of [gamma33P]ATP by hotspot assay
Homo sapiens [2] = species: Homo sapiens; assay: Selectivity ratio of IC50 for human TRKC to IC50 for human NIK
[3] = Intrinsic hepatic clearance in monkey; format: ADME, Macaca mulatta; conditions: rhesus monkey, in vivo
Outline: (§1)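 Scaled from microsomal intrinsic clearance: CLint,in vitro × microsomal protein per g liver × liver weight per kg body weight.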

[4] = biological target: NT-3 growth factor receptor (Homo sapiens, UniProt Q16288); assay: Inhibition of human TRKC using poly[Glu:Tyr] (4:1) as substrate in presence of [gamma33P]ATP by hotspot assay
[5] = Intrinsic hepatic clearance in rat; format: ADME; conditions: in vivo; outline: as §1
[6] = AUC (0 to infinity) in Sprague-Dawley rat at 10 mg/kg, po administered via gavage by LC-MS/MS analysis; format: ADME, organism-based; design: dose 10 mg/kg, time infinity, route oral; conditions: in vivo
Outline: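 Single oral gavage in SD rats, 3 per group, as a suspension in saline with 0.5% CMC-Na and 0.2% Tween 80, 1 mg/mL. Plasma protein-precipitated with ACN containing internal standards, then LC-MS/MS. AUC0-∞ by linear trapezoidal rule, noncompartmental analysis. Mean ± SD of three rats.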

Mus musculus [7] = assay: Protection against IMQ-induced dermatitis in C57 mouse model of psoriasis assessed as reduction in roughness at 60 to 120 mg/kg, ig administered once daily starting from day 3 post IMQ-challenge and measured 2 days post-last dose of IMQ; format: functional, organism-based
Outline: (§2)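 C57 mice given 5% imiquimod cream on the back once daily for 7 days; intragastric dosing 60 or 120 mg/kg once daily from day 3 to end, n = 6 per group. Dorsal skin phenotype assessed by imaging.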

Homo sapiens [8] = species: Homo sapiens; assay: Selectivity ratio of IC50 for human Aurora B to IC50 for human NIK
Mus musculus [9] = assay: Protection against IMQ-induced dermatitis in C57 mouse model of psoriasis assessed as reduction in dermal scales at 120 mg/kg, ig administered once daily starting from day 3 post IMQ-challenge and measured 2 days post-last dose of IMQ; format: functional, organism-based; outline: as §2
[10] = biological target: Mitogen-activated protein kinase kinase kinase 14 (Mus musculus) (UniProt Q9WUL6); assay: In vivo inhibition of NIK in C57 mouse model of IMQ-induced psoriasis assessed as reduction in NF-kappaB signalling in back skin by measuring decrease in TNF-alpha mRNA level at 60 to 120 mg/kg, po administered starting from day 3 post IMQ-challenge and measured 2 days post-last dose of IMQ by qPCR analysis; format: functional, organism-based
Outline: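 IMQ psoriasis model: 5% imiquimod cream applied to C57 mouse back skin once daily for seven days; oral dosing 60 or 120 mg/kg once daily from day 3, n = 6 per group. Back-skin mRNA measured by qPCR.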

Mus musculus [11] = assay: Suppression of IMQ-induced psoriasis in C57 mouse assessed as reduction in spleen index at 60 mg/kg, ig administered once daily starting from day 3 post IMQ-challenge and measured 2 days post-last dose of IMQ; format: functional, organism-based
Outline: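 IMQ-induced C57 mice (5% cream daily 7 days; i.g. daily from day 3 at the stated dose, n = 6). Spleen weighed per mouse at end of study.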

[12] = biological target: Mitogen-activated protein kinase kinase kinase 14 (Homo sapiens, UniProt Q99558); assay: Inhibition of recombinant N-terminal GST-fused human NIK (319 to 947 residues) expressed in baculovirus expression system incubated for 120 mins in presence of ATP by ADP-glo based luminescence assay
Outline: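 ADP-Glo luminescence assay with recombinant human MAP3K14. Buffer: Tris pH 7.5, 2 mM DTT, 2 mM MgCl₂, 100 µM Na₃VO₄, 0.02 mg/mL BSA, 5% DMSO; ATP 10 µM. Reaction 120 min at room temperature; ADP-Glo reagent 40 min, then detection reagent 40 min. Mean ± SD from two independent experiments.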

[13] = biological target: T1, Tyrosine-protein kinase JAK3 (Homo sapiens, UniProt P52333); assay: Inhibition of human JAK3 using [GGEEEEYFELVKKKK] as substrate in presence of [gamma33P]ATP by hotspot assay
T1 sequence (P52333 whole entry): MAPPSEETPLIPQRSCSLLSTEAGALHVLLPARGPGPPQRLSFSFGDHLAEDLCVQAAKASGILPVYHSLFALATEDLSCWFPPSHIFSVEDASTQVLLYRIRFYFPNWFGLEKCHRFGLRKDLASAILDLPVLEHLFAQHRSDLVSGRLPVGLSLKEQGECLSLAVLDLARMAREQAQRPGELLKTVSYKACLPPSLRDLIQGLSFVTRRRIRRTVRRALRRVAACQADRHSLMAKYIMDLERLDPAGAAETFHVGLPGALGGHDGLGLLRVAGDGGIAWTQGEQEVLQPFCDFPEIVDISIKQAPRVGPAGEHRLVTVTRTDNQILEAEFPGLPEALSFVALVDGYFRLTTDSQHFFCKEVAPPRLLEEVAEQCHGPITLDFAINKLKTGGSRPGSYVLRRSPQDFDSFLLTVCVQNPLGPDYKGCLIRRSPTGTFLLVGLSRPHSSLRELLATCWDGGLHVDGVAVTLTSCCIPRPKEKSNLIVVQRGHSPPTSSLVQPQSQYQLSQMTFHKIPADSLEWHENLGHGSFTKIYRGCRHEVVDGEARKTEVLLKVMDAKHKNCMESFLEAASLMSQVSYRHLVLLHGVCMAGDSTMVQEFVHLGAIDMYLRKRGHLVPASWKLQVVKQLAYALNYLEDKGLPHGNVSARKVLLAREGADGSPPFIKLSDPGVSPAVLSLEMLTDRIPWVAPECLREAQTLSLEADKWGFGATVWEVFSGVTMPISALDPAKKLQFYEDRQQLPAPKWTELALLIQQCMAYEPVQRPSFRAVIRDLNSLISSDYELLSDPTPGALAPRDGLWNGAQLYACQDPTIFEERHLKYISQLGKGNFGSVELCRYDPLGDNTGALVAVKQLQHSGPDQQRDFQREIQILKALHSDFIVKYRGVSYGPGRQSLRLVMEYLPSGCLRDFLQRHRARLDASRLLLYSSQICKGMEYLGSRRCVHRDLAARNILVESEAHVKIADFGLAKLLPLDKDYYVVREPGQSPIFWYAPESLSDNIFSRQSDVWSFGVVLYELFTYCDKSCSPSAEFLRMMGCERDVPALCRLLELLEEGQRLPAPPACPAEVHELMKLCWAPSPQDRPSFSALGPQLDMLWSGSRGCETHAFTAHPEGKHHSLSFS

Homo sapiens [14] = species: Homo sapiens; assay: Selectivity ratio of IC50 for human JAK1 to IC50 for human NIK

Mitogen-activated protein kinase kinase kinase 14 (Mus musculus), sequence (Q9WUL6 whole entry): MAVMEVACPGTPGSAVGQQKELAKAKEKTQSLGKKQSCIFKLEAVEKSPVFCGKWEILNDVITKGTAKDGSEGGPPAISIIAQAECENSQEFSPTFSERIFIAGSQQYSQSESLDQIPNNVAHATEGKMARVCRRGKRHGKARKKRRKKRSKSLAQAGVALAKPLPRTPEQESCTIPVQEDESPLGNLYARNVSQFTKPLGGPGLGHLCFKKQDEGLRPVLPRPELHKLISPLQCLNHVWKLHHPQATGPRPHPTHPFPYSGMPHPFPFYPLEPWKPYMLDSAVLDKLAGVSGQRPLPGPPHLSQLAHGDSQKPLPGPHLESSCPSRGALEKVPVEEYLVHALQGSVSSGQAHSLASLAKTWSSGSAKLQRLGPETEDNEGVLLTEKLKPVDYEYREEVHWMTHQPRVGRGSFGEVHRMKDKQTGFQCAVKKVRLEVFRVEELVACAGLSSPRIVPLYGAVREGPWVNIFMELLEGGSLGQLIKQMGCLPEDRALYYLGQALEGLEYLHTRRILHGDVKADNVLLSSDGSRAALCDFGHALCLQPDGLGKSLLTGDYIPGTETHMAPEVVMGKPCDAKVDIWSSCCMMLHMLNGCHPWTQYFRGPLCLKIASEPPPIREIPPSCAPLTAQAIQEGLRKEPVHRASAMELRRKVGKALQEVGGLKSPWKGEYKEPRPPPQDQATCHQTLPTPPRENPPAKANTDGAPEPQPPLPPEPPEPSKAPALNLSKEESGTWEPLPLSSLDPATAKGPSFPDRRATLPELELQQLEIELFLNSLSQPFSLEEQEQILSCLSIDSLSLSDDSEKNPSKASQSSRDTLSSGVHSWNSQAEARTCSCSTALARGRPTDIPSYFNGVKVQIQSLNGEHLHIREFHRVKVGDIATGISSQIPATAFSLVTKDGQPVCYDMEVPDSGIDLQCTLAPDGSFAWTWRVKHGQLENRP
Activated CDC42 kinase 1, sequence (Q07912 whole entry): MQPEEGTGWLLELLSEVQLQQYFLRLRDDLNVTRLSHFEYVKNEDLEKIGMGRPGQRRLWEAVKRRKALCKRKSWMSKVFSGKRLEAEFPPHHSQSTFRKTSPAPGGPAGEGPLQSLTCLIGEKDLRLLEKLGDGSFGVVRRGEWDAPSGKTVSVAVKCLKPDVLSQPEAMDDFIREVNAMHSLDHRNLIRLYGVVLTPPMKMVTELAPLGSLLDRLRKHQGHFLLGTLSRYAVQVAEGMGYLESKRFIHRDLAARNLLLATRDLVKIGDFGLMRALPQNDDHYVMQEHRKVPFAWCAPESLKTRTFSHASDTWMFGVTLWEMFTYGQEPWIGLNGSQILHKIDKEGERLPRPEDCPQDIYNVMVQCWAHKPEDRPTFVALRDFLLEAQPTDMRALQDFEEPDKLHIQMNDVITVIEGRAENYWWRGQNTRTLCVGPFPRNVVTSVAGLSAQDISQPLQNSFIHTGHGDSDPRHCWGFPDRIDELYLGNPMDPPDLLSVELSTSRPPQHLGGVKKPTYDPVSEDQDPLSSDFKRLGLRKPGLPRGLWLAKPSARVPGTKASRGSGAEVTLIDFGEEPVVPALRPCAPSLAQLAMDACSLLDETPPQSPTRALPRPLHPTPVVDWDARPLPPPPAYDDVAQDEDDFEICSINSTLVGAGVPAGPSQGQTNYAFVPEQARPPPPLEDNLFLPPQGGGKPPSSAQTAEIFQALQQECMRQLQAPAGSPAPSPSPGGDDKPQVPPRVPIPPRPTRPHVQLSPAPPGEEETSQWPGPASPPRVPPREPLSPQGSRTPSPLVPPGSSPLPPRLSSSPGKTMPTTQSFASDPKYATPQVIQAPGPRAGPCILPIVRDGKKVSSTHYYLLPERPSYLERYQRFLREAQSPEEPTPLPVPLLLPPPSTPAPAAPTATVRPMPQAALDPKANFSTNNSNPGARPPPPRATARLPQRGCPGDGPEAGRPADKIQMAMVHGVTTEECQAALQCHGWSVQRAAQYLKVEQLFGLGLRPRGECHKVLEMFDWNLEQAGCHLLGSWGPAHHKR
Mitogen-activated protein kinase kinase kinase 14, sequence (Q99558 whole entry, the tested form may be a part): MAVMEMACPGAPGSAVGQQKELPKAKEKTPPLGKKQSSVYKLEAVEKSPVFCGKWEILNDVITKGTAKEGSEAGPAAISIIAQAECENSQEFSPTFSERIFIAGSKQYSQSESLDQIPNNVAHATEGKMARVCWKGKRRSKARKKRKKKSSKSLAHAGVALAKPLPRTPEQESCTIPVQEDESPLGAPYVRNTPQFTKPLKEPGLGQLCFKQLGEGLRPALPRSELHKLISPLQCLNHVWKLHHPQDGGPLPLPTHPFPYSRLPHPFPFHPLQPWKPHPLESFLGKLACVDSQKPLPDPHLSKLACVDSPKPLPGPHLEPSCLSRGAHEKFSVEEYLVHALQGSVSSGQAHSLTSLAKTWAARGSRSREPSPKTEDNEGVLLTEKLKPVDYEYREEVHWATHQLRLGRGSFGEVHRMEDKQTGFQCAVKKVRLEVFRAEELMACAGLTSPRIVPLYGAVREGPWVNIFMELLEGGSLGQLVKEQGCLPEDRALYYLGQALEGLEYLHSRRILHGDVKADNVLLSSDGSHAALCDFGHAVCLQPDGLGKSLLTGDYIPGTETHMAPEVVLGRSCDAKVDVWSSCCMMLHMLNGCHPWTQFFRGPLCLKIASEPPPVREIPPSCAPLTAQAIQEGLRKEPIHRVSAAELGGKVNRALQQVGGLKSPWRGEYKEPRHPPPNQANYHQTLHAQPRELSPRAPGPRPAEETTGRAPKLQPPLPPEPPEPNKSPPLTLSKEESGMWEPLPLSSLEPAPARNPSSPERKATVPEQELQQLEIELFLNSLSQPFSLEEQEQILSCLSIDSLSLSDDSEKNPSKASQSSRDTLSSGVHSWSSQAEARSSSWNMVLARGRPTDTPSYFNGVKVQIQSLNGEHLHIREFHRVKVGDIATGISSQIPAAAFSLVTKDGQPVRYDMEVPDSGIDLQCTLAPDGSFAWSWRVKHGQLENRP
NT-3 growth factor receptor, sequence (Q16288 whole entry): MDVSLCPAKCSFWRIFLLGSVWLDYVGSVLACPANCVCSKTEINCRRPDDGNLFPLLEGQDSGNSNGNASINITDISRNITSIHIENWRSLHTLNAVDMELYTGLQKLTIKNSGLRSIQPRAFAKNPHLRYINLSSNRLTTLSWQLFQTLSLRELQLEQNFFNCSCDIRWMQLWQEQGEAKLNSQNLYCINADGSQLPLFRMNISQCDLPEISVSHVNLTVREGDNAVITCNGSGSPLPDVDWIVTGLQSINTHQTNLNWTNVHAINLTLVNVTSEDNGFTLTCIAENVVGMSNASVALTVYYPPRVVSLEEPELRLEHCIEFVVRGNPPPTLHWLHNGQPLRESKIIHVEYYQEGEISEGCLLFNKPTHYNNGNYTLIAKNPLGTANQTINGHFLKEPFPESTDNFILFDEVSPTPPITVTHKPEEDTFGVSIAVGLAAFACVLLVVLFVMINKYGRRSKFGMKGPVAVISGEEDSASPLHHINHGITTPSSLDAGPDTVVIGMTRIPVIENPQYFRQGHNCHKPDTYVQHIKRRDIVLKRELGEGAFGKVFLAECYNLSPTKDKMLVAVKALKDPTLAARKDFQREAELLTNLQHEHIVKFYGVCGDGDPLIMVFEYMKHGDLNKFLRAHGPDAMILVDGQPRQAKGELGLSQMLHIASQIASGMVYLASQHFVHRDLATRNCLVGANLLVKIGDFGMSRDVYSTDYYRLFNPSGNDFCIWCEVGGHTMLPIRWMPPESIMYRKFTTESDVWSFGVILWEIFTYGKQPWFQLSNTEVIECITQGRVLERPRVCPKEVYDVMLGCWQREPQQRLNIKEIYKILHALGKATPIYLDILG

inhibition [1]: Active
IC50 (Activated CDC42 kinase 1): 192 nM
Ratio IC50 (Homo sapiens [2]): 4 to 20
CLH [3]: 111 mL/min/kg
IC50 [4]: 50.1 nM
CLH [5]: 81 mL/min/kg
AUC(0-inf) [6]: 2680 ng·h/mL
Ratio IC50 (Homo sapiens [8]): 4 to 20
inhibition [10]: Active
IC50 [12]: 9.87 nM
IC50 [13]: 892 nM
Ratio IC50 (Homo sapiens [14]): 4 to 20
SMILES: CC(O)(C#Cc1ccc(N2CCOCC2)c(Nc2ncnc3[nH]ccc23)c1)c1nccs1 (racemic)
Activity (Mus musculus [7]): Active
Activity (Mus musculus [9]): Active
inhibition (Mus musculus [11]): Active
